Assay [1] concerns Human immunodeficiency virus 1. Nature of the assay: Inhibitory activity against HIV-1 mutant strain 103N. The class given is functional, organism-based. The method, boiled down: (§1)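 Mutant HIV-1 made by recombining mutant PR-RT sequence into a PR-RT-deleted HXB2 proviral clone. Serial compound concentrations plated, then virus (200 CCID50/well) and MT4 cells (30 000 cells/well; RPMI 1640, 10% FCS) added; 5 days at 37 °C, 5% CO2; viability read by MTT. EC50 = concentration giving 50% infection versus drug-free control; mock-infected cultures run in parallel for toxicity.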

The subject of assay [2] is Human immunodeficiency virus 1. Nature of the assay: Inhibitory activity against HIV-1 mutant strain 181C. It is filed as functional, organism-based. The procedure, abridged:
as §1

The test system of assay [3] is Human immunodeficiency virus 1. As to the kind of experiment: Inhibitory activity against HIV-1 mutant strain 188L. It is filed as functional, organism-based. The method, boiled down: as §1
The test system of assay [4] is Human immunodeficiency virus 1. As to the kind of experiment: Inhibitory activity against wild type HIV-1 LAI cell line. The settings on record: Human immunodeficiency virus 1, LAI. The class given is functional, organism-based. The procedure, abridged:
(§2)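 MT4 human T-lymphoblastoid cells were grown in RPMI 1640 with 10% fetal calf serum and antibiotics at 37 °C and 5% CO2. A compound concentration series was combined with HIV-1 LAI at 200 CCID50/well and 30 000 cells/well. Mock-infected cultures with the same concentrations were run in parallel to measure cytotoxicity. After 5 days, cell viability was read by MTT colorimetry. EC50 is the concentration giving 50% infection versus the drug-free control.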

Assay [5] has as its system Human immunodeficiency virus 1. Nature of the assay: Selectivity index of cytotoxic activity (CC50) to inhibitory activity (IC50) relative to LAI cell line. It is filed as functional. The method, boiled down:
as §2

What is called IC50 is the midpoint of a concentration-inhibition curve. Low readings indicate inhibition by little substance, high ones a need for much substance. Consider `CCc1c(C)nc(O)c(N(C)C)c1Cc1cccc(OC)c1`, for which the IC50 came out at 100 nM in assay [1], 320 nM in assay [2], 310 nM in assay [3] and 4 nM in assay [4]. In assay [5], this compound yielded a Selectivity index of 12600.
`CCc1c(C)nc(O)c(N(C)C)c1Cc1cccc(F)c1`: the IC50 was found to be 60 nM in assay [1], 160 nM in assay [2], 1580 nM in assay [3] and 2 nM in assay [4]. The compound also gave a Selectivity index in assay [5] of 39800.
Take `C/C=C/c1cccc(C(=O)c2c(CC)c(C)nc(O)c2N(C)C)c1`: the IC50 was determined as 150 nM in assay [1], 390 nM in assay [2], 390 nM in assay [3] and 5 nM in assay [4]. Moreover, in assay [5], the Selectivity index came to 10000.
Turning to `CCc1c(C)nc(O)c(N(C)C)c1Cc1cccc(C(F)(F)F)c1`, the IC50 in assay [1] stood at 390 nM; in assay [2], 30 nM; in assay [3] it was 5010 nM; in assay [4] it was 10 nM. The Selectivity index in assay [5] worked out at 10000.
For the compound `CCc1c(C)nc(O)c(N(C)C)c1Cc1cccc(Br)c1`, the IC50 is 100 nM in assay [1], 6 nM in assay [2], 2510 nM in assay [3] and 4 nM in assay [4]. In assay [5], this compound gave a Selectivity index of 25100.
Turning to `CCc1c(C)nc(O)c(N(C)C)c1Cc1cc(F)cc(F)c1`, the IC50 in assay [1] is 30 nM; in assay [2] it was 100 nM; in assay [3], 500 nM; in assay [4], 10 nM. Besides, in assay [5], the Selectivity index was 7940.
Consider `CCc1c(C)nc(O)c(N(C)C)c1Cc1cn(C)c2ccccc12`, for which the IC50 is 390 nM in assay [1], 310 nM in assay [2], 250 nM in assay [3] and 30 nM in assay [4]. The same compound returned a Selectivity index in assay [5] of 2510.
For `CCc1c(C)nc(O)c(N(C)C)c1Cc1ccccc1`, the IC50 in assay [1] stood at 200 nM; in assay [2], 500 nM; in assay [3], 7940 nM; in assay [4], 4 nM. The compound also displayed a Selectivity index in assay [5] of 25100.
For the compound `CCc1c(C)nc(O)c(N(C)C)c1C(=O)c1ccc(OC)c(C)c1`, the IC50 was found to be 1580 nM in assay [1], 100000 nM in assay [2], 100000 nM in assay [3] and 70 nM in assay [4]. This compound also returned a Selectivity index in assay [5] of 200.
Regarding `CCc1c(C)nc(O)c(N(C)C)c1C(=O)c1cccc(C=O)c1`, the IC50 in assay [1] worked out at 120 nM; in assay [2] it was 1250 nM; in assay [3], 10000 nM; in assay [4] it was 8 nM. Besides, the Selectivity index in assay [5] is 2510.
On the same counts, the results for `CCc1c(C)nc(O)c(N(C)C)c1C(=O)c1cccc(/C=C\C#N)c1` are 3 nM, 10 nM, 40 nM, 4 nM and 25100.
As for `CCc1c(C)nc(O)c(N(C)C)c1C(=O)c1cccc([N+](=O)[O-])c1`, the IC50 worked out at 20 nM in assay [1], 200 nM in assay [2], 3160 nM in assay [3] and 2 nM in assay [4]. This compound also yielded a Selectivity index in assay [5] of 39600.
Regarding `CCc1c(C)nc(O)c(N(C)C)c1C(=O)c1cccc(/C=C/c2cnccn2)c1`, the IC50 was 50 nM in assay [1], 70 nM in assay [2], 200 nM in assay [3] and 20 nM in assay [4]. In assay [5], this compound displayed a Selectivity index of 3960.
Turning to `CCc1c(C)nc(O)c(N(C)C)c1C(=O)c1cccc(CC#N)c1`, the IC50 is 6 nM in assay [1], 120 nM in assay [2], 1000 nM in assay [3] and 1 nM in assay [4]. Further, the Selectivity index in assay [5] was determined as 31600.
Take `CCc1c(C)nc(O)c(N(C)C)c1Cc1cccc(C)c1`: the IC50 in assay [1] was 20 nM; in assay [2], 60 nM; in assay [3], 1000 nM; in assay [4], 2 nM. The compound also had a Selectivity index in assay [5] of 39900.
As for `CCc1c(C)nc(O)c(N(C)C)c1Cc1ccccc1C`, the IC50 is 1250 nM in assay [1], 1000 nM in assay [2], 7940 nM in assay [3] and 20 nM in assay [4]. Further, the Selectivity index in assay [5] amounted to 3980.
On the same counts, the results for `C=Cc1cccc(C(=O)c2c(CC)c(C)nc(O)c2N(C)C)c1` are 30 nM, 630 nM, 790 nM, 2 nM and 12600.
In the case of `CCc1c(C)nc(O)c(N(C)C)c1C(=O)c1cccs1`, the IC50 in assay [1] came to 310 nM; in assay [2], 3980 nM; in assay [3], 100000 nM; in assay [4], 10 nM. For the same compound, the Selectivity index in assay [5] was found to be 6310.
In the same order, the values of `CCc1c(C)nc(O)c(N(C)C)c1Cc1cccnc1` are 390 nM, 1000 nM, 3980 nM, 10 nM and 6310.
On to `CCc1c(C)nc(O)c(N(C)C)c1C(=O)c1cccc(/C=C(\C)C#N)c1`, for which the values for the IC50 in assay [3] and in assay [4] were 630 nM and 1 nM, respectively. Further, the Selectivity index in assay [5] is 6310.
Regarding `CCc1c(C)nc(O)c(N(C)C)c1C(=O)c1ccc(C)o1`, the IC50 in assay [1] was determined as 250 nM; in assay [2], 1580 nM; in assay [3], 50100 nM; in assay [4], 10 nM. In assay [5], this compound returned a Selectivity index of 10000.
As for `CCc1c(C)nc(O)c(N(C)C)c1Cc1cccc(Cl)c1`, the IC50 in assay [1] worked out at 40 nM; in assay [2], 80 nM; in assay [3], 1580 nM; in assay [4], 5 nM. This compound also yielded a Selectivity index in assay [5] of 20000.
In the same order, the values of `CCc1c(C)nc(O)c(N(C)C)c1C(=O)c1cc(Br)cs1` are 100 nM, 630 nM, 10000 nM, 3 nM and 10000.
On the same counts, the results for `CCc1c(C)nc(O)c(N(C)C)c1C(=O)c1cccc(-c2cccnc2)c1` are 50 nM, 10000 nM, 10000 nM, 6 nM and 126.
As for `CCc1c(C)nc(O)c(N(C)C)c1Cc1ccccc1Br`, the IC50 came to 250 nM in assay [1], 130 nM in assay [2], 1990 nM in assay [3] and 6 nM in assay [4]. Also, the Selectivity index in assay [5] turned out to be 15900.
Regarding `CCc1c(C)nc(O)c(N(C)C)c1C(=O)c1cccc(N)c1`, the IC50 amounted to 500 nM in assay [1], 10000 nM in assay [2], 10000 nM in assay [3] and 10 nM in assay [4]. Further, in assay [5], the Selectivity index came to 2510.
On to `CCOC(=O)/C=C/c1cccc(C(=O)c2c(CC)c(C)nc(O)c2N(C)C)c1`, for which the concentration for half-maximal inhibition (IC50) in assay [1] was determined as 10 nM; in assay [2], 150 nM; in assay [3], 150 nM; in assay [4], 3 nM. In assay [5], this compound registered a Selectivity index of 3160.
Take `CCc1c(C)nc(O)c(N(C)C)c1C(=O)c1cccc(CCC#N)c1`: the half-maximal inhibitory concentration (IC50) was found to be 10 nM in assay [1], 250 nM in assay [2], 1990 nM in assay [3] and 3 nM in assay [4]. Also, the Selectivity index in assay [5] was found to be 31600.
For the compound `CCc1c(C)nc(O)c(N(C)C)c1C(=O)c1cccc(C(C)C#N)c1` (stereo not drawn), the IC50 in assay [1] is 8 nM; in assay [2], 120 nM; in assay [3] it was 250 nM; in assay [4], 3 nM. Moreover, in assay [5], the Selectivity index is 31600.
